Results on two molecules are retold here after ChEMBL document CHEMBL4014306, “Pyrazolopyrimidines as Potent Stimulators for Transient Receptor Potential Canonical 3/6/7 Channels” (J Med Chem, 2017).

The structures appear in SMILES notation. Active and inactive are the calls of the source. The rule behind the calls is not given here.

Type in all cases: cell-based
Test [1] concerns the target T1, Short transient receptor potential channel 7 (Homo sapiens) (UniProt Q9HCX4).
T1 sequence (whole entry): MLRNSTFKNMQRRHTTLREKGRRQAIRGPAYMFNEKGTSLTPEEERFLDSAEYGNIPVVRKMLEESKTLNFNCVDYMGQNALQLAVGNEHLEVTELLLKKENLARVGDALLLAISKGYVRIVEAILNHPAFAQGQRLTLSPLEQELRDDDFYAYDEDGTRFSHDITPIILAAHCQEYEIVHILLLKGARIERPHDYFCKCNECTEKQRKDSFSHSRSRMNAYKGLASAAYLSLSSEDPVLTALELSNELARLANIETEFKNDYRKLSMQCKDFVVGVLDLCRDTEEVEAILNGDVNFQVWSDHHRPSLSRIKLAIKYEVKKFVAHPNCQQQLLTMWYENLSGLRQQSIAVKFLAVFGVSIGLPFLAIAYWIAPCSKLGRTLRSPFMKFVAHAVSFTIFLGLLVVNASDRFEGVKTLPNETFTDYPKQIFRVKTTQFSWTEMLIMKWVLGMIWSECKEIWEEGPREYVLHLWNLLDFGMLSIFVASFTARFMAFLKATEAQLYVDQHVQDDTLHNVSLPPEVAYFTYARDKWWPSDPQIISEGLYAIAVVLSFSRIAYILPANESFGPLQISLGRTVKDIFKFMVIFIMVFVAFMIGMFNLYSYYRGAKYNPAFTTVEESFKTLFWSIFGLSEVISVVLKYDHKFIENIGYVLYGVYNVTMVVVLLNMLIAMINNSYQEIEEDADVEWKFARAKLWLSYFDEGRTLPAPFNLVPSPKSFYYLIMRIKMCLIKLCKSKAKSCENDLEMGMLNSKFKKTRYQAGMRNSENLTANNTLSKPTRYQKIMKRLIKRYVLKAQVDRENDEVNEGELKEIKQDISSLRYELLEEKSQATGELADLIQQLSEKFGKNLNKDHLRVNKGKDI
Put plainly: Agonist activity at human TRPC7 expressed in HEK293 cells assessed as increase in membrane depolarization measured for 2.5 mins in presence of 2 mM Ca2+ by FLIPR membrane potential dye-based fluorescence assay.

The target in test [2] is T2, Short transient receptor potential channel 3 (Homo sapiens) (UniProt Q13507).
T2 sequence (whole entry): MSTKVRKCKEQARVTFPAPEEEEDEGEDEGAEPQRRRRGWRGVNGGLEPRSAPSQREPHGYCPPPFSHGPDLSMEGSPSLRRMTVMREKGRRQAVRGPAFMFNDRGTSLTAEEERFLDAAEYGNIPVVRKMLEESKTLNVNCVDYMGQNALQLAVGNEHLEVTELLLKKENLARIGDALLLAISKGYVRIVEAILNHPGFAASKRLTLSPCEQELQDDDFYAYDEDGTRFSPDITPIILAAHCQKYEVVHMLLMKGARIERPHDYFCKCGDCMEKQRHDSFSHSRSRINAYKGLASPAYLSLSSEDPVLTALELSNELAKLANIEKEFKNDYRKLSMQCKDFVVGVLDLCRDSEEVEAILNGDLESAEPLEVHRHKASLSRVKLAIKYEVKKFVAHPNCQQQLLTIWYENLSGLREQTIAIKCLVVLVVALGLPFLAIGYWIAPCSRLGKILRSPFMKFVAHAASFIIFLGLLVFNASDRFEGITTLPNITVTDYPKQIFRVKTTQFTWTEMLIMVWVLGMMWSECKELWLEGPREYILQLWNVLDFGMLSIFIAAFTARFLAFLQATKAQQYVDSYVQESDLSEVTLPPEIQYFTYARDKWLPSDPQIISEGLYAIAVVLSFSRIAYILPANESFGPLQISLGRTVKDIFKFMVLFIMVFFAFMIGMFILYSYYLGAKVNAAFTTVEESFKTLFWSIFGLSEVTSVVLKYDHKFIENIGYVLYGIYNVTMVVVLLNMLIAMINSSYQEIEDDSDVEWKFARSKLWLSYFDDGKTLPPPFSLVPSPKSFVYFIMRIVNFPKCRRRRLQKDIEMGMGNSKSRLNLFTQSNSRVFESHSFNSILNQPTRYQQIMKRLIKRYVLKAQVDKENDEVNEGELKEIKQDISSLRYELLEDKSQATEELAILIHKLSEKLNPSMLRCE
The test is described as follows: Agonist activity at human TRPC3 expressed in HEK293 cells assessed as increase in intracellular calcium level measured for 2.5 mins by Fluo-8-AM dye based fluorescence assay. An outline of the steps: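 HEK293 cells stably expressing human TRPC3, run on a FlexStation at 32 °C. Loaded with FMP dye, or Fluo-type Ca2+ dye with 2 mM probenecid. Extracellular NaCl/HEPES saline, pH 7.4, with 2 mM Ca2+ (standard) or 0.5 mM Ca2+. Read as F/F0. In 0.5 mM Ca2+, FMP EC50 from a Hill fit, n = 6.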

The target of test [3] is Transient receptor potential cation channel subfamily A member 1 (Homo sapiens) (UniProt O75762). Put plainly: Inhibition of human TRPA1 expressed in HEK293 cells assessed as decrease in flufenamic acid-evoked increase in intracellular calcium level at 22 uM preincubated for 2 mins followed by flufenamic acid addition measured for 2.5 mins by Fluo8-AM dye-based fluorescence assay relative to control. An outline of the steps: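 Same TRP panel as for the stimulation tests, with FMP dye for TRPC4 and M5 and Fluo8-AM for TRPA1, V1 and M8. Compound applied for 2 min before the channel agonist (TRPC4: 1 μM DAMGO). Inhibition of the agonist response measured on a FlexStation at 32 °C.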
In general terms: Calcium assays in cells follow changes in intracellular calcium, usually with a dye or a luminescent sensor.

Transient receptor potential cation channel subfamily A member 1 (Homo sapiens), sequence (O75762 whole entry): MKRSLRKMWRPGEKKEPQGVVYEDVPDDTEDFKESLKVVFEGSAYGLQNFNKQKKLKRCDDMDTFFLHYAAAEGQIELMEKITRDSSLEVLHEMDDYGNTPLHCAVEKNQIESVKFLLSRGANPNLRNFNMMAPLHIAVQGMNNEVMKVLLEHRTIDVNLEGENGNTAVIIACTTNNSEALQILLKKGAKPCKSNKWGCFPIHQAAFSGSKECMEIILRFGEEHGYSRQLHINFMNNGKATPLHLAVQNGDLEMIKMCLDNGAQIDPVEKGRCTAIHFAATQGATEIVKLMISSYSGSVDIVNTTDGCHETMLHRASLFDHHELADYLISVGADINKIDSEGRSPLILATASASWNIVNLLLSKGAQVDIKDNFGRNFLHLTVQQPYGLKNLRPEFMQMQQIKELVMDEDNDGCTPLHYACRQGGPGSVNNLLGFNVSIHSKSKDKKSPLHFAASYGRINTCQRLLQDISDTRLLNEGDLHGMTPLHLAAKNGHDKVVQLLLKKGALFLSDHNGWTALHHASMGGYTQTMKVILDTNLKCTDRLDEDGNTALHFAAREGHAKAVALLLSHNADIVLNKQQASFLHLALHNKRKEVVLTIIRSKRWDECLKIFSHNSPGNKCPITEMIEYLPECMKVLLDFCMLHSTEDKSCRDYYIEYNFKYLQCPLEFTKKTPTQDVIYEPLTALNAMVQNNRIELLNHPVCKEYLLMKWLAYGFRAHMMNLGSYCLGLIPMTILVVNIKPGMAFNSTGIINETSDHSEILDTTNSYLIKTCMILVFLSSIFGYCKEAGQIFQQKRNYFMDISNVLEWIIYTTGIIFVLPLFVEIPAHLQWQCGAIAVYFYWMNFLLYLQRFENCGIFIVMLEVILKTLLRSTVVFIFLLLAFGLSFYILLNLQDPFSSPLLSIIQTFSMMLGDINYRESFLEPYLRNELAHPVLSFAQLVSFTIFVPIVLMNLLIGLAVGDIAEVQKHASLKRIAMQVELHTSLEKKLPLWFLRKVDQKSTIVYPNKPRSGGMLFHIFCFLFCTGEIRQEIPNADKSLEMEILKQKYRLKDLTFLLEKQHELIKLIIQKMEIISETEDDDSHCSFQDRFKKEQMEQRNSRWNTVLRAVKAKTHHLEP

In the case of `CCOC(=O)N1CCC(c2cc(O)n3nc(C)c(-c4ccc(F)cc4)c3n2)CC1`, the result in test [1] was Active. Further, in test [2], the outcome was inactive.

For orientation: inhibition means the share of the control response that was lost under treatment. On to `CCOC(=O)N1CCC(c2cc(O)n3nc(C)c(-c4ccc(C(F)(F)F)cc4)c3n2)CC1`, for which the inhibition in test [3] is below 20%.
